Assay results reported in article PMC11658390 (BMC Chemistry, 2024).

Key:
[1] = test system: C. albicans (ATCC SC5314); experiment: Antifungal activity, broth microdilution MIC; format: cell-based
[2] = test system: MCF-7 breast cancer cell line; experiment: Anticancer screening, MTT assay; format: cell-based, human
Procedure, shortened: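 MCF-7 cells were seeded at 10,000 cells/well and grown 24 h in DMEM with 10% FBS and 1% antibiotic at 37 °C, 5% CO2. They were then exposed for 24 h to a range of test compound concentrations prepared in incomplete medium. MTT was added at 250 µg/ml final for 2 h, the supernatant was removed, and formazan was dissolved in DMSO. Absorbance was read at 540 nm, in triplicate.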

DHFR = molecular target: T1, DHFR (Homo sapiens, UniProt P00374); experiment: DHFR inhibition assay; format: biochemical; settings: from IC50 values
T1 sequence (P00374 1-187): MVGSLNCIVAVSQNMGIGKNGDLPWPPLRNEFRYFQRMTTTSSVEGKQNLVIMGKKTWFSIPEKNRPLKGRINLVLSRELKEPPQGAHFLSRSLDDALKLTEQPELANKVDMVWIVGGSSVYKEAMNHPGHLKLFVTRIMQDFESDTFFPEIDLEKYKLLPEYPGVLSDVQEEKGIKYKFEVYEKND

Compound	Inhibitory activity against fungal strain C. albicans, in words [1]	Anticancer activity against MCF-7, in words [2]	DHFR inhibitory potency relative to methotrexate (DHFR)
CC1CCC(C(C)C)C(OC(=O)C=Cc2ccc(O)c(O)c2)C1 (stereo not drawn) [CE3, 2-isopropyl-5-methylcyclohexyl 3-(3,4-dihydroxyphenyl)acrylate]	moderate action	moderate anticancer activity	–
CC(C)NCC(COc1cccc2ccccc12)OC(=O)C=Cc1ccc(O)c(O)c1 (stereo not drawn) [CE11, 1-(isopropylamino)−3-(naphthalen-1-yloxy)propan-2-yl 3-(3,4-dihydroxyphenyl)acrylate]	–	–	approximately four times more effective than methotrexate
O=C(C=Cc1ccc(O)c(O)c1)OCCc1ccccc1 [CE12, Phenethyl 3-(3,4-dihydroxyphenyl)acrylate]	moderate action	–	–
Nc1ccccc1OC(=O)C=Cc1ccc(O)c(O)c1 [CE17, 2-aminophenyl 3-(3,4-dihydroxyphenyl)acrylate]	moderate action	moderate anticancer activity	–
